# Test results published in ChEMBL document CHEMBL1140316, “Synthesis and immunosuppressive activity of new artemisinin derivatives. 1. [12(beta or alpha)-Dihydroartemisininoxy]phen(ox)yl aliphatic acids and esters” (J Med Chem, 2005).
# Legend:
# Mus musculus [1] = organism: Mus musculus; experiment: In vitro concentration of compound required to reduced spleen cell viability to 50% in BALB/c mice; assay type: functional
# How it was run: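 Male BALB/c mouse spleen cells (7–9 weeks), erythrocytes lysed with ammonium chloride, 5 × 10^5 cells per well in RPMI 1640/10% FBS with antibiotics. Exposed to a range of compound concentrations for 48 h at 37 °C, 5% CO2. MTT (5 mg/mL stock) added for the final 5 h, then SDS/DMF lysis buffer (pH 7.2) for 6–7 h. Absorbance read at 570 nm; CC50 is the concentration reducing viability to 50%.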
# T-cell = experiment: In vitro concentration of compound required to inhibit ConA-induced T cell proliferation to 50% in BALB/c mice; assay type: functional, cell-based; settings: Mus musculus
# How it was run: (§1)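 Fresh spleen cells from male BALB/c mice (7–9 weeks); 5 × 10^5 cells per well in RPMI 1640 with 10% FBS, penicillin/streptomycin, 37 °C, 5% CO2, 48 h, with test compounds at varied concentrations. Stimulated with 5 µg/mL ConA (T cells) or 10 µg/mL LPS (B cells). Proliferation read as [3H]thymidine uptake over an 8 h pulse (20 kBq/well), scintillation counting. IC50 is the concentration that inhibits proliferation to 50% of control.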
# Mus musculus [2] = organism: Mus musculus; experiment: Ratio of concentration that reduced cell viability to inhibitory concentration for ConA-induced T cell proliferation; assay type: functional
# Mus musculus [3] = organism: Mus musculus; experiment: Ratio of concentration that reduced cell viability to inhibitory concentration for LPS-induced B cell proliferation; assay type: functional
# [4] = In vitro concentration of compound required to inhibit LPS-induced B cell proliferation to 50% in BALB/c mice; assay type: functional, cell-based; settings: Mus musculus; how it was run: as §1
smiles,measurement,setting,value
C[C@H]1[C@@H](Oc2ccc(CC(=O)O)cc2)O[C@@H]2O[C@]3(C)CCC4[C@H](C)CC[C@@H]1[C@]42OO3 (some centres not stated),CC50,Mus musculus [1],> 100 µM
same,IC50,T-cell,11.8 µM
same,Selectivity index,Mus musculus [2],>9
same,Selectivity index,Mus musculus [3],>10
same,IC50,[4],10.2 µM
C[C@H]1[C@@H](Oc2cccc(OC(=O)CCC(=O)O)c2)O[C@@H]2O[C@]3(C)CCC4[C@H](C)CC[C@@H]1[C@]42OO3 (some centres not stated),CC50,Mus musculus [1],52.7 µM
same,IC50,T-cell,0.327 µM
same,Selectivity index,Mus musculus [2],161
same,Selectivity index,Mus musculus [3],199
same,IC50,[4],0.265 µM
CCOC(=O)CNC(=O)c1ccc(O[C@H]2O[C@@H]3O[C@]4(C)CC[C@H]5[C@H](C)CC[C@@H]([C@H]2C)[C@@]35OO4)cc1,CC50,Mus musculus [1],130 µM
same,IC50,T-cell,2.53 µM
same,Selectivity index,Mus musculus [2],51
same,Selectivity index,Mus musculus [3],2421
same,IC50,[4],0.0537 µM
CC(Oc1cccc(OC2O[C@@H]3O[C@]4(C)CC[C@H]5[C@H](C)CC[C@@H]([C@H]2C)[C@@]35OO4)c1)C(=O)O (some centres not stated),CC50,Mus musculus [1],35.1 µM
same,IC50,T-cell,8.6 µM
same,Selectivity index,Mus musculus [2],4
same,Selectivity index,Mus musculus [3],47
same,IC50,[4],0.74 µM
"CCOC(=O)C(C)Oc1ccc(OC2O[C@@H]3OC4(C)CCC5[C@H](C)CC[C@@H]([C@H]2C)[C@]53OO4)cc1 (single isomer, unassigned)",CC50,Mus musculus [1],> 100 µM
same,IC50,T-cell,0.26 µM
same,Selectivity index,Mus musculus [2],>385
same,Selectivity index,Mus musculus [3],>118
same,IC50,[4],0.85 µM
"CC(C(=O)O)c1ccc(O[C@H]2O[C@@H]3OC4(C)CCC5[C@H](C)CC[C@@H]([C@H]2C)[C@]53OO4)cc1 (single isomer, unassigned)",CC50,Mus musculus [1],59.6 µM
same,IC50,T-cell,3.6 µM
same,Selectivity index,Mus musculus [2],17
same,Selectivity index,Mus musculus [3],7
same,IC50,[4],8.6 µM
"CC(Oc1cccc(O[C@@H]2OC3OC4(C)CCC5[C@H](C)CC[C@@H]([C@H]2C)[C@@]35OO4)c1)C(=O)O (single isomer, unassigned)",CC50,Mus musculus [1],5.54 µM
same,IC50,T-cell,7.64 µM
same,Selectivity index,Mus musculus [2],1
same,Selectivity index,Mus musculus [3],5
same,IC50,[4],1.05 µM
"C[C@H]1[C@@H](Oc2ccc(OCC(=O)O)cc2)OC2OC3(C)CCC4[C@H](C)CC[C@@H]1[C@@]24OO3 (single isomer, unassigned)",CC50,Mus musculus [1],354 µM
same,IC50,T-cell,5.34 µM
same,Selectivity index,Mus musculus [2],66
same,Selectivity index,Mus musculus [3],59
same,IC50,[4],5.98 µM
"COC(=O)Cc1ccc(O[C@H]2O[C@@H]3OC4(C)CCC5[C@H](C)CC[C@@H]([C@H]2C)[C@]53OO4)cc1 (single isomer, unassigned)",CC50,Mus musculus [1],8 µM
same,IC50,T-cell,0.713 µM
same,Selectivity index,Mus musculus [2],11
same,Selectivity index,Mus musculus [3],45
same,IC50,[4],0.179 µM
"COc1ccccc1OC(=O)C(C)Oc1cccc(O[C@H]2O[C@@H]3OC4(C)CC[C@H]5[C@H](C)CC[C@@H]([C@H]2C)[C@@]35OO4)c1 (single isomer, unassigned)",CC50,Mus musculus [1],2.99 µM
same,IC50,T-cell,4.12 µM
same,Selectivity index,Mus musculus [2],1
same,Selectivity index,Mus musculus [3],5
same,IC50,[4],0.57 µM
"CCOC(=O)C(C)Oc1cccc(OC2OC3OC4(C)CC[C@H]5[C@H](C)CC[C@@H]([C@H]2C)[C@@]35OO4)c1 (single isomer, unassigned)",CC50,Mus musculus [1],1.36 µM
same,IC50,T-cell,1.73 µM
same,Selectivity index,Mus musculus [2],1
same,Selectivity index,Mus musculus [3],4
same,IC50,[4],0.35 µM
"CC(Oc1ccc(OC2O[C@@H]3OC4(C)CC[C@H]5[C@H](C)CC[C@@H]([C@H]2C)[C@@]35OO4)cc1)C(=O)O (single isomer, unassigned)",CC50,Mus musculus [1],> 100 µM
same,IC50,T-cell,7.27 µM
same,Selectivity index,Mus musculus [2],>14
same,Selectivity index,Mus musculus [3],>116
same,IC50,[4],0.86 µM
"C[C@H]1[C@@H](Oc2ccc(OCC(=O)OCCN(C)C)cc2)O[C@@H]2OC3(C)CC[C@H]4[C@H](C)CC[C@@H]1[C@@]24OO3 (single isomer, unassigned)",CC50,Mus musculus [1],2.08 µM
same,IC50,T-cell,1.96 µM
same,Selectivity index,Mus musculus [2],1
same,Selectivity index,Mus musculus [3],42
same,IC50,[4],0.0496 µM
"COC(=O)CCc1ccc(O[C@H]2O[C@@H]3OC4(C)CC[C@H]5[C@H](C)CC[C@@H]([C@H]2C)[C@@]35OO4)cc1 (single isomer, unassigned)",CC50,Mus musculus [1],41.7 µM
same,IC50,T-cell,0.138 µM
same,Selectivity index,Mus musculus [2],302
same,Selectivity index,Mus musculus [3],2343
same,IC50,[4],0.0178 µM
"COc1ccccc1OC(=O)C(C)Oc1ccc(O[C@H]2O[C@@H]3OC4(C)CC[C@H]5[C@H](C)CC[C@@H]([C@H]2C)[C@@]35OO4)cc1 (single isomer, unassigned)",CC50,Mus musculus [1],39.1 µM
same,IC50,T-cell,2.33 µM
same,Selectivity index,Mus musculus [2],17
same,Selectivity index,Mus musculus [3],145
same,IC50,[4],0.27 µM
"COC(=O)C(C)c1ccc(O[C@H]2O[C@@H]3OC4(C)CC[C@H]5[C@H](C)CC[C@@H]([C@H]2C)[C@@]35OO4)cc1 (single isomer, unassigned)",CC50,Mus musculus [1],6.53 µM
same,IC50,T-cell,0.0137 µM
same,Selectivity index,Mus musculus [2],477
same,Selectivity index,Mus musculus [3],8
same,IC50,[4],0.78 µM
"COC(=O)COc1ccc(O[C@H]2OC3OC4(C)CC[C@H]5[C@H](C)CC[C@@H]([C@H]2C)[C@@]35OO4)cc1 (single isomer, unassigned)",CC50,Mus musculus [1],207 µM
same,IC50,T-cell,0.244 µM
same,Selectivity index,Mus musculus [2],848
same,Selectivity index,Mus musculus [3],28473
same,IC50,[4],0.00727 µM
"C[C@H]1[C@@H](Oc2ccc(CCC(=O)O)cc2)O[C@@H]2OC3(C)CC[C@H]4[C@H](C)CC[C@@H]1[C@@]24OO3 (single isomer, unassigned)",CC50,Mus musculus [1],10.4 µM
same,IC50,T-cell,4 µM
same,Selectivity index,Mus musculus [2],3
same,Selectivity index,Mus musculus [3],97
same,IC50,[4],0.107 µM
"CCOC(=O)C(C)Oc1cccc(O[C@H]2O[C@@H]3OC4(C)CC[C@H]5[C@H](C)CC[C@@H]([C@H]2C)[C@@]35OO4)c1 (single isomer, unassigned)",CC50,Mus musculus [1],2.99 µM
same,IC50,T-cell,3.59 µM
same,Selectivity index,Mus musculus [2],1
same,Selectivity index,Mus musculus [3],5
same,IC50,[4],0.56 µM
CO[C@H]1O[C@@H]2O[C@@]3(C)CC[C@H]4[C@H](C)CC[C@@H]([C@H]1C)[C@@]24OO3 [ARTEMETHER],CC50,Mus musculus [1],86 µM
same,IC50,T-cell,3.82 µM
same,Selectivity index,Mus musculus [2],23
same,Selectivity index,Mus musculus [3],48
same,IC50,[4],1.78 µM
C[C@@H]1CC[C@H]2[C@@H](C)C(=O)O[C@@H]3O[C@@]4(C)CC[C@@H]1[C@]32OO4 [ARTEMISININ],CC50,Mus musculus [1],28.3 µM
same,IC50,T-cell,4.43 µM
same,Selectivity index,Mus musculus [2],6
same,Selectivity index,Mus musculus [3],3
same,IC50,[4],8.96 µM
C[C@H]1[C@H](OC(=O)CCC(=O)O)O[C@@H]2O[C@@]3(C)CC[C@H]4[C@H](C)CC[C@@H]1[C@@]24OO3 [ARTESUNATE],CC50,Mus musculus [1],32.9 µM
same,IC50,T-cell,4.58 µM
same,Selectivity index,Mus musculus [2],7
same,Selectivity index,Mus musculus [3],33
same,IC50,[4],0.989 µM
C/C=C/C[C@@H](C)[C@@H](O)[C@H]1C(=O)N[C@@H](CC)C(=O)N(C)CC(=O)N(C)[C@@H](CC(C)C)C(=O)N[C@@H](C(C)C)C(=O)N(C)[C@@H](CC(C)C)C(=O)N[C@@H](C)C(=O)N[C@H](C)C(=O)N(C)[C@@H](CC(C)C)C(=O)N(C)[C@@H](CC(C)C)C(=O)N(C)[C@@H](C(C)C)C(=O)N1C [CYCLOSPORINE],Selectivity index,Mus musculus [2],963
same,Selectivity index,Mus musculus [3],7
